Compounds with a hit are over-represented: about 3.9% of the library has one in this group of screens.
HCV NS3 hel inh: inhibitors of HCV NS3 helicase, primary screen, biochemical, Cy5 molecular beacon fluorescence; Hepatitis C virus NS3 helicase; NS3 helicase DNA unwinding; inhibition, % at 10.9 µM; 290,000 tested, 0.56% active;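 active means inhibition above the mean of all tested compounds plus 3 SD, set per campaign, cut at about 35% in these data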
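Assay system: hepatitis C virus NS3 helicase domain fragment enzyme. Also added: annealed dual-labelled DNA beacon duplex, ATP-started. Timing: 1 h reaction at 25 °C, ATP-initiated. Technique: Cy5 fluorescence at 0 and 60 min, beacon hairpin quenching. Evaluation: % inhibition of unwinding. Replication: one well per compound.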
core dimer inh: inhibitors of HCV core protein dimerization, primary screen, biochemical, TR-FRET, high-throughput. 300,000 tested, 0.33% active. TR-FRET GST/Flag-core106 dimerization, 1536-well. inhibition, % at 5 µM;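 active means inhibition above the mean of all tested compounds plus 3 SD, set per screening campaign, cut at about 45% in these data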
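System – GST-tagged and Flag-tagged HCV core protein residues 1-106 · Repeats – one well for each compound · Technique – TR-FRET 671 and 617 nm emission · Doses – one concentration, 5 µM, in 0.5% DMSO · Times – 4 h, 22.5 °C incubation · Also added – Eu donor and XL665 acceptor anti-tag antibodies · Measure – percent inhibition of core106 dimerization signal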
HSF1 inhib: HSF1 inhibitors in luciferase reporter cells, primary screen, cell-based, NIH3T3, luminescence; NIH3T3-HGL HSE-luciferase, MG132-induced, luminescence 8 h; stronger effect = lower value; 300,000 tested, 0.77% active; activity change, negative = inhibition, % at 7.5 µM (by protocol);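 active means more than half of replicate wells show activity change below -50%, luminescence cut by over half; inconclusive means some wells, but at most half, below -50%; inactive means no replicate well below -50%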;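 further: luciferase reports HSF-1 transcriptional activity via heat shock element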
HSP90 refold inh: HSP90 inhibitors, primary screen, cell lysate, luminescence; Heat shock protein HSP 90 (rabbit reticulocyte lysate; luciferase refolding); 290,000 tested, 0.91% active; Rabbit reticulocyte lysate, luciferase refolding luminescence, 3 h; AID 1789, 2009; inhibition, % at 5.6 µM;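 active means inhibition above the screen-wide mean plus 3 SD, computed separately per campaign, cut at about 16% in these data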;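 further: inhibitors lower the luminescence because luciferase stays unfolded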
HSF-1 act: HSF-1 activators, primary screen, NIH3T3-HGL cells, MG132 stress, luminescence, single point; NIH3T3-HGL HSF-1 luciferase reporter, 8 h; 100% = twice DMSO control signal; activation, % at 9 µM; 300,000 tested, 1.7% active; AID 504408, 2011;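 active means mean replicate activation of at least 50% with a set share of replicates each reaching 50%; inconclusive means only one of those two conditions met; inactive means mean below 50% and too few replicates reaching it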
FID counter: compounds displacing fluorescent DNA intercalator, primary screen, artefact control for HCV NS3 helicase inhibitor project, biochemical, FID fluorescence; DNA fluorescent intercalator displacement; inhibition, % at 7.9 µM; 290,000 tested, 0.17% active; AID 1845, 2009; in the data active means inhibition above about 37%;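 further: higher means more ethidium bromide displaced from hairpin DNA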
Hits are given with their value; – = inactive; ? = inconclusive; · = not tested or not shown.

SMILES	HCV NS3 hel inh	core dimer inh	HSF1 inhib	HSP90 refold inh	HSF-1 act	FID counter
O=C(O)c1ccccc1C(=O)NCCc1ccc(Cl)cc1	–	–	–	–	–	–
Cc1ccc(C)c(N2CCN(C(=O)CN3C(=S)NC(C)(C)CC3C)CC2)c1 (centres undefined)	–	–	–	–	–	–
CCN(CC(=O)Nc1ccc(OC)cc1)C(=O)Cc1cccs1	·	52	–	·	–	·
Cc1c(C(=O)c2ccc(Cl)c(Cl)c2)cnc2cc3c(cc12)OCO3	–	–	–	–	–	–
CNC(=O)c1ccsc1NC(=O)c1ccc(Cl)s1	–	–	-66	–	–	–
CCOC(=O)Cc1csc(NC(=O)c2c(C)noc2C)n1	–	–	–	–	–	–
CCNc1c(NC(=O)c2ccc3c(c2)OCO3)c(=O)oc2ccccc12	–	–	–	–	–	–
CC1CN(C(=O)CCC(=O)NCc2ccccc2)c2cc(Cl)ccc2O1 (centres undefined)	–	–	–	67	–	–
COc1ccc(N(Cc2cc(=O)[nH]c3ccccc23)C(=O)C(C)C)cc1	–	–	–	–	–	–
CC(C)C(=O)N1CCC(n2nccc2NC(=O)CCOc2ccccc2)CC1	–	·	–	–	54	–
OC(CNCc1cccc(Cl)c1)c1ccccc1 (centres undefined)	–	–	–	–	72	–
CC(C)Cn1c(CCNC(=O)c2ccco2)nc2ccccc21	–	–	–	–	–	–
C/C(=N\NC(=O)c1ccccn1)c1ccc(Cl)cc1	–	–	–	–	–	–
CC12CCC(C(=O)N/N=C/c3ccc(O)cc3O)(OC1=O)C2(C)C (centres undefined)	–	–	–	–	–	–
Cc1cc(N2C(=O)C=CC2=O)c([N+](=O)[O-])cc1C	–	47.9	–	–	–	–
O=C(Nc1cc(S(=O)(=O)N2CCOCC2)ccc1N1CCOCC1)c1cnccn1	–	–	–	–	–	–
CCOC(=O)C1(CC2CC2)CCN(S(=O)(=O)/C=C/c2ccccc2)CC1	–	–	–	–	–	–
Cc1ccc(Nc2nc(=O)c3cc([N+](=O)[O-])ccc3s2)cc1	–	48	–	–	–	–
CCOc1ccc(-c2cc(C(=O)N/N=C/c3cccnc3)c3ccccc3n2)cc1	–	–	–	–	–	–
CCN1CCN(CCNC(=O)CCCCCn2c(=O)[nH]c3cc(C(=O)OC)ccc3c2=O)CC1	–	–	-54	–	–	–
CCOC(=O)c1[nH]c(C)c(C(=O)N2CCCC(Nc3ccc(C)c(C)c3)C2)c1C (centres undefined)	–	–	–	–	–	–
O=C(Nc1nccs1)c1ccc(Br)o1	–	–	–	–	–	–
CCOc1ccc2nc(SCC(=O)c3ccc(Cl)s3)sc2c1	–	–	–	–	–	–
CCOC(=O)CNc1c(-c2ccc(O)cc2)nc2ccc(Cl)cn12	–	–	–	–	72	–
COc1ccc(C(=O)OCCN=C2NS(=O)(=O)c3ccccc32)cc1OC	–	–	–	–	52.5	–
SMILES	HCV NS3 hel inh	core dimer inh	HSF1 inhib	HSP90 refold inh	HSF-1 act	FID counter
Cc1ccc(Nc2nc(NCCCN3CCOCC3)nc(N)c2[N+](=O)[O-])cc1	–	–	–	–	69	–
COc1ccc(C(=O)NCc2ccc3c(c2)OCO3)c(OC)c1	–	–	–	–	–	–
O=C(O)CCC(=O)NCCn1c(-c2ccccc2)csc1=Nc1ccccc1	–	–	–	–	69.5	–
COCCNC(=O)C(=O)NCCN1CCOCC1	–	–	–	–	–	–
FC(F)(F)c1nnc(-c2ccccc2)nc1Sc1ccccc1	–	–	–	–	260	–
Oc1ccccc1-c1nc(NCCN2CCOCC2)c2ccccc2n1	–	–	–	–	–	–
O=c1cc(-c2ccccc2)c2ccc(O)cc2o1	·	–	-51	·	–	·
COc1ccc(OCCN2C(=O)c3ccccc3C2=O)cc1	–	–	-55	–	–	–
C=CCOc1c(OC)cc(/C=N/Nc2cccc(C(=O)O)c2)c(Br)c1Br	–	–	–	–	–	–
Cc1cn2c(nc(=O)c3cccnc32)s1	–	–	-75	–	–	–
Cn1c(CSc2ccccc2)c(C#N)c2ccccc21	–	–	–	–	90	–
C(=N\Nc1nncc2ccccc12)/c1ccccn1	–	–	–	29	–	–
CCOC(=O)C1(C)NC(c2ccc(O)cc2)C2C(=O)N(c3ccccc3)C(=O)C21 (centres undefined)	–	–	-53.6	–	–	–
Cc1ccc(S(=O)(=O)N(C)c2ccccc2C(=O)NC2CCCC2)cc1	–	–	-72	–	–	–
CCOC(=O)N1CCN(S(=O)(=O)c2ccc(C(=O)Nc3sc4c(c3C(N)=O)CC(C)(C)NC4(C)C)cc2)CC1	–	–	–	–	–	41
Nc1cc(N)nc(SCCN2CCCCC2)n1	–	–	–	–	–	–
COC(C/C=C/[C@H](O)[C@H](C)OCc1ccccc1)OC	·	–	–	·	–	·
COc1ccc(N2CCN(C(=O)CCc3nnc4ccc(N5CCOCC5)nn34)CC2)cc1	–	–	–	–	–	–
COc1ccc(C(=O)CC(=O)c2ccc(F)cc2)cc1	·	–	–	·	–	·
O=S(=O)(Nc1ccc2c(c1)OCO2)c1cccs1	–	–	–	–	–	–
CC(C)n1cc(CN2CCCC(CNS(=O)(=O)c3cccc4cccnc34)C2)cn1 (centres undefined)	–	–	-66	–	–	–
Cc1cc2cc(CN(Cc3ccco3)C(=S)NCC3CCCO3)c(=O)[nH]c2cc1C (centres undefined)	–	–	–	–	70	–
Cc1cc(-c2n[nH]c(=S)n2/N=C/C=C/c2ccco2)n[nH]1	–	–	–	–	–	–
Cc1ccc(NC(=O)COC(=O)Cc2cccs2)cc1S(=O)(=O)N1CCOCC1	–	–	–	–	–	–
c1ccc(-n2ncc3c(NCCCN4CCOCC4)ncnc32)cc1	–	–	–	–	–	–
O=C(CCNS(=O)(=O)c1cccc2nsnc12)NCc1cccs1	–	–	-80	–	–	–
C/C=C1\COC(C(=O)NCc2ccncc2)(C(F)(F)F)C=C1C=C1CCCCC1 (centres undefined)	·	–	–	·	63	·
C/C=C1\COC(C(=O)NCc2cccc(OC)c2OC)(C(F)(F)F)C=C1C=C1CCCCC1 (centres undefined)	·	–	–	·	69	·
Cc1ccc(-n2cnc(=O)c3cccnc32)cc1	–	–	–	–	–	–
Cc1nc(NC(C)c2ccccc2)sc1C(=O)Nc1ccccc1 (centres undefined)	–	–	-86.8	–	–	–

Screening data deposited in PubChem BioAssay by several laboratories.
